# Bioassay records (PubChem BioAssay)
# Compounds with a hit are over-represented: about 2.3% of the library has one in this group of screens.
# TRPC6 inh = mouse TRPC6 channel inhibitors, primary screen, cell-based, HEK293, membrane potential dye; Short transient receptor potential channel 6 (Mus musculus), Q61143; ACh-evoked depolarization; hits give low values; B-score at 10 µM; hit rate 1.1% among 310,000;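 active means B-score under library mean minus 3 SD, initial fluorescence not abnormally high, positive integrated signal ratio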;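 further: B-score derived from integrated fluorescence ratio over the kinetic read; more negative B-score means stronger inhibition of depolarization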
# TRPC4 PAM = positive allosteric modulators of TRPC4, primary screen, cell-based, mouse TRPC4beta, HEK293 mu-opioid, Fluo-4 calcium. Short transient receptor potential channel 4 (Mus musculus), Q9QUQ5. DAMGO EC20, Fluo-4 Ca2+ flux; hits give high values. B-score at 10 µM. hit rate 0.42% among 310,000. AID 2227, 2009;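 active means B-score of calcium response area above 5 SD of library B-scores, with initial fluorescence ratio within 5 SD of library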;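 further: B-score of integrated fluorescence ratio over time as area under calcium response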
# FID counter = compounds displacing fluorescent DNA intercalator, primary screen, artefact control for HCV NS3 helicase inhibitor project, biochemical, FID fluorescence | DNA fluorescent intercalator displacement | inhibition, % at 7.9 µM | hit rate 0.17% among 290,000; in the data active means inhibition above about 37%;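 further: 0% = vehicle and 100% = reference compound; higher means more ethidium bromide displaced from hairpin DNA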
# TRPC4 inh = inhibitors of mouse TRPC4 channel, primary screen, Fluo4 calcium, HEK293 TRPC4beta/mu-opioid cells. DAMGO-evoked Fluo4 calcium flux; hits give low values. B-score at 10 µM. hit rate 0.39% among 300,000. AID 2247, 2010. Short transient receptor potential channel 4 (Mus musculus), Q9QUQ5;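 active means B-score over 3 SD under the library average, no early fluorescence shift, positive overall ratio signal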
#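 Assay system – HEK293 line stably carrying TRPC4beta and mu-opioid receptor · Doses – single dose · Detection – Fluo4 calcium-dye fluorescence, kinetic read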
# TRPC6 activator = mouse TRPC6 channel activators, primary screen, cell-based, HEK293, membrane potential dye. Short transient receptor potential channel 6 (Mus musculus), Q61143. HEK293-TRPC6 membrane potential dye fluorescence; hits give high values. B-score at 10 µM. hit rate 0.13% among 310,000;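 active means B-score of the integrated fluorescence ratio above library mean plus 3 SD, and starting fluorescence ratio within library mean plus 5 SD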;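 further: higher score means more depolarization so channel activation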
# TRPC4 agonist = activators of mouse TRPC4 channel, primary screen, Fluo4 calcium, HEK293 TRPC4beta/mu-opioid cells; Fluo4 calcium fluorescence; hits give high values; B-score at 10 µM; hit rate 0.49% among 310,000; Short transient receptor potential channel 4 (Mus musculus), Q9QUQ5;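 active means B-score above 5 SD of library B-scores, and initial fluorescence ratio not above library mean plus 5 SD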;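 further: positive B-score marks a calcium rise read as TRPC4 activation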
#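 Material: HEK293 stable line with TRPC4beta plus mu-opioid receptor; technique: Fluo4 calcium-sensitive dye fluorescence, kinetic, 1 Hz baseline; timing: Fluo4 dye loading 45 min at room temperature, 110 s recording; controls: assay buffer as low control, maximal DAMGO as high control; read-out: integrated baseline-normalised fluorescence ratio, converted to per-well B score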
# TRPC4 sel inh 2 = second check of whether TRPC6 inhibitors also affect mouse TRPC4 | hit rate 42% among 920 | shares compounds with TRPC6 inh | HEK293 TRPC4/MOR, membrane potential dye fluorescence; channel activated by saturating DAMGO dose | AID 2776 | inhibition, % at 10 µM;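 active means compounds whose fluorescence signal differed from control wells by over 3 SD, either direction, in both duplicate plates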
# TRPC4 spec = mouse TRPC4 modulation by TRPC6 hits, confirmation, selectivity assay for TRPC6 inhibitor project, cell-based, HEK293 TRPC4/mu-opioid, membrane potential dye | AID 2777, 2010 | membrane potential fluorescence | shares compounds with TRPC6 inh | hit rate 61% among 920 | activity change, negative = inhibition, % at 10 µM;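 active means rise or fall in signal beyond 3 SD of buffer-only wells in both replicate plates, either sign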;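 further: integrated kinetic ratio of fluorescence range over baseline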
# HEK293 MPD ctr 2-1 = nonspecific membrane potential effects, parental HEK293, confirmation, counter-screen for TRPC6 inhibitor project, cell-based, second counter screen | shares compounds with TRPC6 inh | parental HEK293 membrane potential dye fluorescence; maximal acetylcholine challenge after compound addition | signal change vs control, % at 10 µM | hit rate 31% among 920 | AID 2779, 2010;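 active means membrane potential signal moving either way by over 3 SD of the maximum-effect control, in both duplicate plates, meaning non-specific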
# HEK293 MPD ctr-1 = membrane potential modulation in parental HEK293, confirmation, counter-screen for TRPC6 inhibitor project, cell-based; AID 2780, 2010; shares compounds with TRPC6 inh; parental HEK293 membrane potential dye fluorescence; membrane potential signal change, % at 10 µM; hit rate 60% among 920;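 active means membrane potential signal shifting up or down by more than 3 SD of buffer-only wells, on both duplicate plates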
# HEK293 MPD ctr-2 = parental HEK293 membrane potential modulation, confirmation, counter-screen for TRPC6 modulator project, cell-based | shares compounds with TRPC6 inh | membrane potential dye fluorescence | membrane potential signal change, % at 10 µM | hit rate 51% among 2,400 | AID 488924, 2010;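 active means membrane potential signal moves up or down beyond 5 SD from buffer-only wells, on both duplicate plates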
# HEK293 MPD ctr 2-2 = parental HEK293 nonspecific activity of TRPC6 modulators, second screen; shares compounds with TRPC6 inh; membrane potential dye fluorescence; after compound, maximal acetylcholine stimulation; inhibition, % at 10 µM; hit rate 14% among 2,400; AID 488926;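 active means membrane potential signal drops by more than 5 SD from the mean control signal, in both duplicate plates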;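 further: plate controls were acetylcholine ECmax control wells for no effect and buffer only wells for full effect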
# TRPC4/MOR mod = TRPC4 modulation by TRPC6 hit compounds, confirmation, selectivity assay for TRPC6 modulator project, cell-based, HEK293 TRPC4/mu-opioid, membrane potential dye, mouse; shares compounds with TRPC6 inh; membrane potential fluorescence; percent change from control (negative = decrease, positive = increase), % at 10 µM; hit rate 69% among 2,400;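 active means membrane potential signal moved up or down beyond 5 SD of buffer control wells, in both duplicate plates, actives on both sides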;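 further: plate controls were assay buffer wells for no effect and DAMGO maximal-effect wells for full effect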
# TRPC4 ctr inh 2 = second check of whether TRPC6 modulators also affect mouse TRPC4; shares compounds with TRPC6 inh; HEK293 TRPC4/mu-opioid, membrane potential dye fluorescence; stimulated with maximal-effect DAMGO; inhibition, % at 10 µM; hit rate 55% among 2,400; AID 488928;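 active means drop in membrane potential signal beyond 5 SD of the control wells in both duplicate plates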;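 further: TRPC4 counter screen for TRPC6 hits run under conditions tuned for TRPC6 not TRPC4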
# TRPC6 block conf = mouse TRPC6 channel inhibitors, confirmation, HEK293 cells, membrane potential dye, duplicate | shares compounds with TRPC6 inh | ACh-evoked depolarization | inhibition, % at 10 µM | hit rate 43% among 3,300 | AID 488960, 2010;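 active means fluorescence ratio falls more than 5 SD below the full-stimulation control mean, in both duplicate runs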;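 further: integrated fluorescence ratio of peak minus minimum over baseline after agonist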
# TRPC6 act confirm = mouse TRPC6 channel activators, confirmation, HEK293 cells, membrane potential dye, duplicate | shares compounds with TRPC6 inh | HEK293-TRPC6 membrane potential dye fluorescence, FDSS | activation, % at 10 µM | hit rate 11% among 2,800 | AID 488961, 2010;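 active means ratio signal rise beyond 5 SD above unstimulated control wells' mean, seen in both duplicate runs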;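 further: plate controls were buffer EC0 wells for no effect and acetylcholine ECmax response for full effect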
# * hit, by the source's call; i = inactive; · = not tested or not shown.
SMILES,TRPC6 inh,TRPC4 PAM,FID counter,TRPC4 inh,TRPC6 activator,TRPC4 agonist,HEK293 MPD ctr-2,HEK293 MPD ctr 2-2,TRPC4/MOR mod,TRPC4 ctr inh 2,others
CC(=O)N1CCN(C(c2ccccc2)c2ccccc2)CC1,i,i,·,i,i,i,·,·,·,·,
O=[N+]([O-])c1ccccc1-c1ccc(/C=N/n2cnnc2)o1,i,i,4,i,i,i,·,·,·,·,
COc1ccc(Sc2nc(-c3ccccn3)ncc2OC)cc1,-6.1*,i,-19,i,i,i,-99%*,i,-15%*,i,TRPC6 block conf=i;TRPC6 act confirm=i
CCCOc1ccc(Cn2c(=O)oc3ccc(C)cc32)cc1,i,i,-23,i,i,i,·,·,·,·,
CCN(CC)c1ccc(/C=C(/C#N)C(=O)NC(C)C)o1,i,i,-7,i,i,i,·,·,·,·,
Cc1cccc(NC(=O)CCNS(=O)(=O)c2ccc(Cl)cc2)c1,-5.1*,i,-11,i,i,i,i,i,i,i,TRPC6 block conf=i;TRPC6 act confirm=i
Cc1cc(C)n2[nH]c(=O)c(N=Nc3cccc(C(F)(F)F)c3)c2n1,i,i,-7,i,i,i,·,·,·,·,
COCCn1c(N)c(N(Cc2ccccc2)C(=O)C2=COCCO2)c(=O)[nH]c1=O,i,i,-5,i,i,i,·,·,·,·,
COc1cc2nc(N3CCN(c4cc(C)ccc4C)CC3)nc(N)c2cc1OC,i,i,22,i,i,i,·,·,·,·,
CCOc1ccc(S(=O)(=O)N(CC(=O)Nc2cccnc2)c2ccc(F)cc2)cc1,i,i,-22,i,i,i,·,·,·,·,
Cc1c(Cl)cccc1Nc1nc(NCCO)c2ccccc2n1,-6.9*,i,18,i,i,i,·,·,·,·,TRPC4 sel inh 2=51%*;TRPC4 spec=i;HEK293 MPD ctr 2-1=i;HEK293 MPD ctr-1=i;TRPC6 block conf=i;TRPC6 act confirm=i
CCOC(=O)C1CCN(c2nc3ccccc3nc2C(C#N)C(=O)OC(C)COC)CC1 (configuration not stated),i,i,-3,i,i,i,·,·,·,·,
COc1ccccc1Nc1c2c(nc3ccccc13)CCC2,i,i,-8,i,i,i,·,·,·,·,
CCN(CC)CCNC(=O)c1ccc2c(=O)n(CCc3ccccc3)c(=O)[nH]c2c1,i,i,21,i,i,i,·,·,·,·,
CCOC(=O)c1cnc2ccc(C)cc2c1Nc1ccc(N2CCOCC2)cc1,-5.7*,i,2,i,i,i,-154%*,68%*,-32%*,44%*,TRPC6 block conf=68%*;TRPC6 act confirm=i
COc1ccc(OC)c(Nc2cc(C)nc3ccc(C)cc23)c1,-7.5*,i,·,-6*,i,i,·,·,·,·,TRPC4 sel inh 2=52%*;TRPC4 spec=-15%*;HEK293 MPD ctr 2-1=i;HEK293 MPD ctr-1=-239%*;TRPC6 block conf=67%*;TRPC6 act confirm=i
c1ccc(COc2ccccc2CNC23CC4CC(CC(C4)C2)C3)cc1,-6.3*,i,25,i,25*,i,922%*,i,196%*,73%*,TRPC6 block conf=65%*;TRPC6 act confirm=266%*
CC1(C)CC(N2CCC(=O)NC2=S)CC(C)(C)N1,i,i,·,i,i,i,·,·,·,·,
COc1cccc(C2CC(c3ccccc3Cl)n3nc(N)nc3N2)c1 (configuration not stated),i,i,-20,i,i,i,·,·,·,·,
Cc1ccccc1-c1ccnc2[nH]n(-c3ccccc3)c(=O)c12,i,i,-9,i,i,i,·,·,·,·,
Cc1c(Cl)cccc1NC(=O)CNCc1ccccc1F,-5.3*,i,-7,i,i,i,i,i,18%*,i,TRPC6 block conf=i
